Experimental data published in ChEMBL document CHEMBL4028900, “Design of Novel 3-Pyrimidinylazaindole CDK2/9 Inhibitors with Potent In Vitro and In Vivo Antitumor Efficacy in a Triple-Negative Breast Cancer Model” (J Med Chem, 2017).
Values after ≈ are worked out from the molar mass of the structure shown.

How the values were obtained:
[1] = target: CDK2/Cyclin A2 (Homo sapiens) (UniProt P24941+P20248); details: at 500 nM
[2] = target: CDK9/cyclin T1 (Homo sapiens) (UniProt O60563+P50750); details: at 500 nM
CDK2/Cyclin A2 = CDK2/Cyclin A2 (Homo sapiens, UniProt P24941); experiment: Inhibition of CDK2/cyclin A (unknown origin) using histone H1 as substrate after 30 mins in presence of [33P]-gamma-ATP; assay type: protein-complex assay
HCT-116 = experiment: Antiproliferative activity against human HCT116 cells after 72 hrs by SRB assay; details: HCT-116, 72 h
CDK9/cyclin T1 = CDK9/cyclin T1 (Homo sapiens, UniProt P50750); assay type: protein-complex assay
[3] = Thermodynamic equilibrium solubility of the compound in water
[4] = Thermodynamic equilibrium solubility of the compound in SGF
[5] = Thermodynamic equilibrium solubility of the compound in PBS
[6] = Thermodynamic equilibrium solubility of the compound in SIF
SH-SY5Y = experiment: Antiproliferative activity against human SH-SY5Y cells after 24 hrs by MTT assay; assay type: functional, cell-based
[7] = Plasma concentration in BALB/c mouse at 2.5 mg/kg, iv at 1 hr by LC/MS-MS analysis; assay type: ADME, organism-based
[8] = Plasma concentration in BALB/c mouse at 2.5 mg/kg, iv at 0.25 hrs by LC/MS-MS analysis; assay type: ADME, organism-based
[9] = Initial concentration in BALB/c mouse at 2.5 mg/kg, iv by LC/MS-MS analysis; assay type: ADME, organism-based; details: in vivo
[10] = Plasma concentration in BALB/c mouse at 5 mg/kg, ip at 2 hrs by LC/MS-MS analysis; assay type: ADME, organism-based
[11] = Plasma concentration in BALB/c mouse at 5 mg/kg, ip at 0.25 hrs by LC/MS-MS analysis; assay type: ADME, organism-based
Mus musculus [12] = experiment: Clearance in BALB/c mouse at 5 mg/kg, ip by LC/MS-MS analysis; assay type: ADME, organism-based; details: in vivo
[13] = Plasma concentration in BALB/c mouse at 5 mg/kg, ip at 0.5 hrs by LC/MS-MS analysis; assay type: ADME, organism-based
[14] = Plasma concentration in BALB/c mouse at 2.5 mg/kg, iv at 0.5 hrs by LC/MS-MS analysis; assay type: ADME, organism-based
[15] = Plasma concentration in BALB/c mouse at 5 mg/kg, ip at 4 hrs by LC/MS-MS analysis; assay type: ADME, organism-based
[16] = AUC (0 to t) in BALB/c mouse at 2.5 mg/kg, iv by LC/MS-MS analysis; assay type: ADME, organism-based; details: in vivo
Mus musculus [17] = experiment: AUC (0 to infinity) in BALB/c mouse at 5 mg/kg, ip by LC/MS-MS analysis; assay type: ADME, organism-based; parameters: dose 5 mg/kg, route intraperitoneal, time infinity; details: in vivo
Mus musculus [18] = experiment: Half life in BALB/c mouse at 5 mg/kg, ip by LC/MS-MS analysis; assay type: ADME, organism-based; details: in vivo
[19] = Plasma concentration in BALB/c mouse at 5 mg/kg, ip at 1 hr by LC/MS-MS analysis; assay type: ADME, organism-based
4T1 = experiment: Antitumor activity against mouse 4T1 cells allografted in iv dosed Balb/C mouse assessed as tumor growth inhibition administered every 3 days for 21 days measured 2 times for every week during dosing; assay type: functional, organism-based
Summary of the method: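 4T1 cells were grown in RPMI-1640 with 10% FBS, pyruvate and NEAA at 37 °C and 5% CO2. Female Balb/C mice received 1×10^6 cells into the second mammary fat pad. At about 100 mm3, mice were grouped five per group and dosed by tail vein in 200 µL (PBS diluent) every three days for 21 days. Tumor volume (L×B²/2, caliper) and body weight were taken twice weekly. The experiment was repeated twice.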

[20] = Clearance in BALB/c mouse at 2.5 mg/kg, iv by LC/MS-MS analysis; assay type: ADME, organism-based; details: in vivo
Mus musculus [21] = experiment: Volume of distribution in BALB/c mouse at 5 mg/kg, ip by LC/MS-MS analysis; assay type: ADME, organism-based; details: in vivo
[22] = Half life in BALB/c mouse at 2.5 mg/kg, iv by LC/MS-MS analysis; assay type: ADME, organism-based; details: in vivo
[23] = Plasma concentration in BALB/c mouse at 2.5 mg/kg, iv at […] by LC/MS-MS analysis; assay type: ADME, organism-based
[24] = AUC (0 to t) in BALB/c mouse at 5 mg/kg, ip by LC/MS-MS analysis; assay type: ADME, organism-based; details: in vivo
[25] = AUC (0 to infinity) in BALB/c mouse at 2.5 mg/kg, iv by LC/MS-MS analysis; assay type: ADME, organism-based; parameters: dose 2.5 mg/kg, time infinity, route intravenous; details: in vivo
[26] = Volume of distribution in BALB/c mouse at 2.5 mg/kg, iv by LC/MS-MS analysis; assay type: ADME, organism-based; details: in vivo
[27] = Plasma concentration in BALB/c mouse at 2.5 mg/kg, iv at 2 hrs by LC/MS-MS analysis; assay type: ADME, organism-based

Sequence of CDK9/cyclin T1 (O60563 whole entry): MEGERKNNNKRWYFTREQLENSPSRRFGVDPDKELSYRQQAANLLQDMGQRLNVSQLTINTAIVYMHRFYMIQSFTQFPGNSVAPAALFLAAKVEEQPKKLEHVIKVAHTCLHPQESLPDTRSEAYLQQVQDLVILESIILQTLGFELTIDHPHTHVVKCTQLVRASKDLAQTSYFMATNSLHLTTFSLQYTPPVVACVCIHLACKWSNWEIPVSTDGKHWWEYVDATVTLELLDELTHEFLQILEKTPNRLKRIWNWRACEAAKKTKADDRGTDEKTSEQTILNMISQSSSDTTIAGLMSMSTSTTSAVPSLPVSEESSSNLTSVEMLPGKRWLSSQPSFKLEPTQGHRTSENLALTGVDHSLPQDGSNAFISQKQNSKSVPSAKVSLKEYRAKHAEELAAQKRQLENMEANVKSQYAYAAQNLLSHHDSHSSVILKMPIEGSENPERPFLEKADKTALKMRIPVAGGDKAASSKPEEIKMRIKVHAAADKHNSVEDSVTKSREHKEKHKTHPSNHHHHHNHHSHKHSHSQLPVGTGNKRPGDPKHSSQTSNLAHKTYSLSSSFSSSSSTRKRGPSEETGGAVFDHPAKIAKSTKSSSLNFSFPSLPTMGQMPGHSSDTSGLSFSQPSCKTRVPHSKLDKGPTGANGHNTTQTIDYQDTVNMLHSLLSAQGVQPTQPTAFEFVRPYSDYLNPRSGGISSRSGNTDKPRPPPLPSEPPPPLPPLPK
Sequence of CDK9/cyclin T1 (P50750 whole entry): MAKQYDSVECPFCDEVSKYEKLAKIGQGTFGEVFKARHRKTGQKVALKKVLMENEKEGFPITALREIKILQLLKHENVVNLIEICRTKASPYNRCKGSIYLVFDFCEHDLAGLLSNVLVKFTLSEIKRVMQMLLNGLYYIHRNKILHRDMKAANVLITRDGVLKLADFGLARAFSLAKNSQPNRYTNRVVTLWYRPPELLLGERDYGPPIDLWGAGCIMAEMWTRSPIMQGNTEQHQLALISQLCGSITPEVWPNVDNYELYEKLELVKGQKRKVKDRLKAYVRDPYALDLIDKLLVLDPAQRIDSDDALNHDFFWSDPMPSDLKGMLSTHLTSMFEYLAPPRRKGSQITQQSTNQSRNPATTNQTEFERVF

Work on Nc1nccc(-c2cn(S(=O)(=O)c3ccc(OC(F)(F)F)cc3)c3ncccc23)n1 yielded an inhibition [1] of 31.3% and an inhibition [2] of 54.4%.

With Nc1nccc(-c2cn(S(=O)(=O)c3ccc(Br)cc3)c3ncccc23)n1 the inhibition [1] was 28.1% and the inhibition [2] was 31.2%.

With Nc1nccc(-c2cn(S(=O)(=O)c3ccc(F)cc3)c3ncccc23)n1 the inhibition [1] was 22.6% and the inhibition [2] was 40%.

COc1ccc(CCNc2nccc(-c3c[nH]c4ncccc34)n2)cc1 gave an IC50 (CDK2/Cyclin A2) of 0.004 µM, an IC50 (HCT-116) of 9.5 µM and an inhibition [1] of 97.7%. The inhibition [2] was 91% and the IC50 (CDK9/cyclin T1) was 0.038 µM.

For Nc1nccc(-c2c[nH]c3ncc(-c4cc5ccccc5o4)cc23)n1, the IC50 (CDK2/Cyclin A2) was 0.023 µM, the inhibition [1] was 87.9% and the inhibition [2] was 85%. For the same molecule, the IC50 (CDK9/cyclin T1) was 0.093 µM.

Work on Nc1nccc(-c2c[nH]c3ncc(-c4cccnc4)cc23)n1 yielded an IC50 (HCT-116) of 0.7 µM, a solubility thermodynamic [3] of 0.08 mg/mL (≈ 277 µM) and a solubility thermodynamic [4] of 0.8 mg/mL (≈ 2770 µM). The solubility thermodynamic [5] was 0.2 mg/mL (≈ 694 µM), the solubility thermodynamic [6] was 0.001 mg/mL (≈ 3.47 µM) and the IC50 (SH-SY5Y) was 1 µM.

Molecule Nc1nccc(-c2c[nH]c3ncc(-c4cc5ccccc5s4)cc23)n1 has an IC50 (CDK2/Cyclin A2) of 0.012 µM, an inhibition [1] of 92% and an inhibition [2] of 86.4%. For the same molecule, the IC50 (CDK9/cyclin T1) was 0.082 µM.

For Nc1nccc(-c2c[nH]c3ncc(-c4ccoc4)cc23)n1, the IC50 (HCT-116) was 0.7 µM, the solubility thermodynamic [3] was 0.02 mg/mL (≈ 72.1 µM) and the solubility thermodynamic [4] was 0.8 mg/mL (≈ 2890 µM). For the same molecule, the solubility thermodynamic [5] was 0.01 mg/mL (≈ 36.1 µM), the solubility thermodynamic [6] was 0.001 mg/mL (≈ 3.61 µM) and the IC50 (SH-SY5Y) was 0.9 µM.

With Nc1nccc(-c2c[nH]c3ncc(-c4cccc5ccccc45)cc23)n1 the IC50 (CDK2/Cyclin A2) was 0.182 µM, the inhibition [1] was 79.2% and the inhibition [2] was 84%. For the same molecule, the IC50 (CDK9/cyclin T1) was 0.159 µM.

CCc1ccccc1-c1cnc2[nH]cc(-c3ccnc(N)n3)c2c1 gave an IC50 (CDK2/Cyclin A2) of 0.075 µM, an inhibition [1] of 79.3% and an inhibition [2] of 70.4%. For the same molecule, the IC50 (CDK9/cyclin T1) was 0.213 µM.

With CC(=O)Nc1ccc(S(=O)(=O)n2cc(-c3ccnc(N)n3)c3cccnc32)cc1 the inhibition [1] was 36.3% and the inhibition [2] was 44.2%.

COc1ccc2ccccc2c1-c1cnc2[nH]cc(-c3ccnc(N)n3)c2c1 gave an IC50 (CDK2/Cyclin A2) of 1.09 µM, an inhibition [1] of 24.2% and an inhibition [2] of 47.4%. For the same molecule, the IC50 (CDK9/cyclin T1) was 0.625 µM.

With CSc1ccccc1-c1cnc2[nH]cc(-c3ccnc(N)n3)c2c1 the IC50 (CDK2/Cyclin A2) was 0.024 µM, the inhibition [1] was 78.7% and the inhibition [2] was 93.7%. The IC50 (CDK9/cyclin T1) was 0.045 µM.

For COc1ccc2[nH]c(-c3cnc4[nH]cc(-c5ccnc(N)n5)c4c3)cc2c1, the IC50 (CDK2/Cyclin A2) was 0.016 µM, the inhibition [1] was 90.2% and the inhibition [2] was 82.4%. The IC50 (CDK9/cyclin T1) was 0.342 µM.

Nc1nccc(-c2c[nH]c3ncc(-c4ccc(F)cc4)cc23)n1 showed a concentration at 1 h [7] of 0.132 µg/mL, a concentration at 0.25 h [8] of 0.311 µg/mL and a C0 [9] of 1.47 µg/mL. It also gave a concentration at 2 h [10] of 0.0591 µg/mL, a concentration at 0.25 h [11] of 0.162 µg/mL and a CL (Mus musculus [12]) of 0.9 L/h/kg. The concentration at 0.5 h [13] was 0.073 µg/mL, the concentration at 0.5 h [14] was 0.168 µg/mL and the concentration at 4 h [15] was 0.0407 µg/mL. The AUC(0-t) [16] was 0.437 µg·h/mL, the AUC (Mus musculus [17]) was 0.5043 µg·h/mL and the t1/2 (Mus musculus [18]) was 4.4 h. For the same molecule, the concentration at 1 h [19] was 0.0616 µg/mL, the TGI (4T1) was “Dose-dependent effect” and the clearance [20] was 3.1 L/h/kg. It also gave a Vd (Mus musculus [21]) of 63.6 L/kg, a half-life [22] of 2.5 h and a concentration at […] [23] of 0.797 µg/mL. It also gave an AUC(0-t) [24] of 0.243 µg·h/mL, an AUC(0-inf) [25] of 0.795 µg·h/mL and a Vd [26] of 11.3 L/kg. It also gave a concentration at 2 h [27] of 0.0996 µg/mL.
